Measurements published in ChEMBL document CHEMBL1949570, “Quinoline- and isoquinoline-sulfonamide derivatives of LCAP as potent CNS multi-receptor-5-HT1A/5-HT2A/5-HT7 and D2/D3/D4-agents: the synthesis and pharmacological evaluation” (Bioorg Med Chem, 2012).
Each block holds one molecule with its values, some of them ahead of it. Active and inactive are the calls of the source. No cut-off for these calls is given here.

How the values were obtained:
Mus musculus [1] = experiment: Antidepressant activity in Swiss albino mouse assessed as reduction in immobility time at 5 to 20 mg/kg measured for 4 mins by forced swim test; assay type: functional; design: scale not given: the % may be the effect or the level left; conditions: dose mg/kg 5-20
How it was run: (§1)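 Porsolt forced swim in male Swiss albino mice. Drugs ip (10 ml/kg; 1% Tween 80 suspension, imipramine in water) 30 min before. Cylinder 25 cm high, 10 cm diameter, 6 cm water at 23–25 °C, 6 min session; immobility scored over final 4 min. 5–10 mice/dose; one-way ANOVA with Bonferroni.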

[2] = target: 5-hydroxytryptamine receptor 2A (Rattus norvegicus, UniProt P14842); experiment: Displacement of [3H]Ketanserin from rat cortex 5-HT2A receptor by liquid scintillation counter
Chain of 5-hydroxytryptamine receptor 2A (P14842 whole entry): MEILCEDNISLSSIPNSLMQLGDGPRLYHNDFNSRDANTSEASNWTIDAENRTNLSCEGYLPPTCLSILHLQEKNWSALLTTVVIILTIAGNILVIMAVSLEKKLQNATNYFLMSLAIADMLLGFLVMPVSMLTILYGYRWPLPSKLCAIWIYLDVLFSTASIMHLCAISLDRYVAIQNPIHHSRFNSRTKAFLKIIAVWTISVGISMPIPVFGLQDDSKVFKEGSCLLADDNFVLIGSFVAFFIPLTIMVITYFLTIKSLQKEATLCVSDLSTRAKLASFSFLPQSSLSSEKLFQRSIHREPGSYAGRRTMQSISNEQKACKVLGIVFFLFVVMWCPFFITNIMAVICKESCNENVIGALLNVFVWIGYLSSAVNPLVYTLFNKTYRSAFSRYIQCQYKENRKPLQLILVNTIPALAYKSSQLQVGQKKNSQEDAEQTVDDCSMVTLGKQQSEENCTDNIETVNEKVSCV
How it was run: (§2)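 Competition binding. 5-HT1A: rat hippocampus, [3H]-8-OH-DPAT. 5-HT2A: rat cortex, [3H]-ketanserin. D2: rat striatum, [3H]-spiperone. 5-HT6: human receptor stably in HEK293, [3H]-LSD. 5-HT7: human receptor stably in HEK293, [3H]-5-CT. Vacuum filtration on GF/B filters, ice-cold washes, scintillation counting.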

[3] = target: T1, 5-hydroxytryptamine receptor 7 (Homo sapiens, UniProt P34969); experiment: Displacement of [3H]5-CT form human cloned 5HT7 receptor expressed in human HEK293 cells by liquid scintillation counter; assay type: cell-based; how it was run: as §2
T1 sequence (P34969 whole entry): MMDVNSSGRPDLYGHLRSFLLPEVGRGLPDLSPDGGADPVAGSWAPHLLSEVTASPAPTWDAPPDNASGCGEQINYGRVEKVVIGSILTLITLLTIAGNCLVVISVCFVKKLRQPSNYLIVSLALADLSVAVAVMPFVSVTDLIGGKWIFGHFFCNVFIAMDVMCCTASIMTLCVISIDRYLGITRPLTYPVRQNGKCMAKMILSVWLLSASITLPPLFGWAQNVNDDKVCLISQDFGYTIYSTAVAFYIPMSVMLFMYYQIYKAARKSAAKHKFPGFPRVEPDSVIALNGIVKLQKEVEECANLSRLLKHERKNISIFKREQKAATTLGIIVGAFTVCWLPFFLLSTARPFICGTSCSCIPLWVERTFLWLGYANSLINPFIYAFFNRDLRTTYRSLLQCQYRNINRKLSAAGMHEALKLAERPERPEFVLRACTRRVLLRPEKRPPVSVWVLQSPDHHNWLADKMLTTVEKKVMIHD

Mus musculus [4] = experiment: Antidepressant activity in mouse assessed as spontaneous locomotor activity 5 to 20 mg/kg; assay type: functional, organism-based
How it was run: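 Swiss albino mice given the forced swim doses ip 30 min before; placed individually in cages and channel crossings counted from 2 to 6 min with a multichannel activity monitor, matching the swim test observation period.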

Mus musculus [5] = experiment: […] activity in ip dosed Swiss albino mouse assessed as inhibition of DOI-induced head twitches administered 20 mins before DOI challenge measured for 20 mins; assay type: functional; conditions: for ED50: read-out: ID50 (the source's name)
[6] = target: T2, 5-hydroxytryptamine receptor 1A (Rattus norvegicus, UniProt P19327); experiment: Displacement of [3H]8-OH-DPAT from rat hippocampus 5-HT1A receptor by liquid scintillation counter; assay type: tissue-based; how it was run: as §2
T2 sequence (P19327 whole entry): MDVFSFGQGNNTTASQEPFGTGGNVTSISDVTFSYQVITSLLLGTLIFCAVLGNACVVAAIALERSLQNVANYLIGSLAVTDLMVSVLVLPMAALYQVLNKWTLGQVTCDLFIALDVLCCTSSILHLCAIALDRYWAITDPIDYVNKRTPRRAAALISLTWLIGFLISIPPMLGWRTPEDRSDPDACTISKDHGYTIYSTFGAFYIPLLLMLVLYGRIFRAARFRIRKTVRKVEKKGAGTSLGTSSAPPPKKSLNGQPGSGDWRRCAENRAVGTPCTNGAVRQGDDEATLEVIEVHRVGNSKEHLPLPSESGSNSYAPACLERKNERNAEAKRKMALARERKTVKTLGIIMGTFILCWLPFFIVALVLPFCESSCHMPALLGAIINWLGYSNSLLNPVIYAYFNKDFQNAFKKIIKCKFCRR

[7] = target: 5-hydroxytryptamine receptor 6 (Homo sapiens, UniProt P50406); experiment: Displacement of [3H]-LSD from human full length cloned 5HT6 receptor expressed in human HEK293 cells by liquid scintillation counter; assay type: cell-based; how it was run: as §2
Chain of 5-hydroxytryptamine receptor 6 (P50406 whole entry): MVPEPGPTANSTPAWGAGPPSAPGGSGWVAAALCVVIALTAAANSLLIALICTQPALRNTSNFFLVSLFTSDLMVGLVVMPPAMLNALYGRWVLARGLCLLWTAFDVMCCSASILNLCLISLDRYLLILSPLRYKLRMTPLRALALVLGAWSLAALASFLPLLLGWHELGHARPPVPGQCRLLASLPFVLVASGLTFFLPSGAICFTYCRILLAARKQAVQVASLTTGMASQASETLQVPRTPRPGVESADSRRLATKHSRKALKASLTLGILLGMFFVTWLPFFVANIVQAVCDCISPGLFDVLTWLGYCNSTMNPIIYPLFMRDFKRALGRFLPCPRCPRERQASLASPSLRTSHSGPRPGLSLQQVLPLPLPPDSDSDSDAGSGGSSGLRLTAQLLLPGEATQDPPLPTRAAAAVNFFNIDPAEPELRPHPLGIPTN

[8] = target: T3, D(4) dopamine receptor (Homo sapiens) (UniProt P21917); experiment: Displacement of [3H]-methylspiperone from human cloned dopamine D4 receptor expressed in HEK293 cells at 10 '-6 M by liquid scintillation counter; assay type: cell-based
T3 sequence (whole entry): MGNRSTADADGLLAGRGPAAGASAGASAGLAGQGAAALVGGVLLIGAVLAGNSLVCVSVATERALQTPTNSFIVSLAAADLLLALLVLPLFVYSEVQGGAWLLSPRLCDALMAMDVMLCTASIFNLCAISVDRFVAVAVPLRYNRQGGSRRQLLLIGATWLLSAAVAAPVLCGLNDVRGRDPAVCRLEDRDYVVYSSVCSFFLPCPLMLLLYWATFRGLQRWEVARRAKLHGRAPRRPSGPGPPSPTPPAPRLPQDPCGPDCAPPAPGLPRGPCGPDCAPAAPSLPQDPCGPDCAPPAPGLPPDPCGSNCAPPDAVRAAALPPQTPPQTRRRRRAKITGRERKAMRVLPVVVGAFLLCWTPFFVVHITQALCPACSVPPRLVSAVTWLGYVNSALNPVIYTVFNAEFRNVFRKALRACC

Rattus norvegicus [9] = experiment: Anxiolytic activity in Wistar rat assessed as increase in open arm entries at 2.5 mg/kg after 5 mins by plus-maze test (reference value: 23.1 +/- […]); assay type: functional
Mus musculus [10] = experiment: Antidepressant activity in Swiss albino mouse assessed as reduction in immobility time at 20 mg/kg measured for 4 mins by forced swim test; assay type: functional; how it was run: as §1
Rattus norvegicus [11] = experiment: Anxiolytic activity in Wistar rat assessed as increase in Y ambulations at 2.5 mg/kg for 5 mins by general locomotor activity test; assay type: functional, organism-based; design: dose 2.5 mg/kg
Mus musculus [12] = experiment: Antidepressant activity in Swiss albino mouse assessed as reduction in immobility time at 10 mg/kg measured for 4 mins by forced swim test; assay type: functional; how it was run: as §1
D(2) dopamine receptor = D(2) dopamine receptor (Rattus norvegicus, UniProt P61169); experiment: Displacement of [3H]-spiperone from rat striatum dopamine D2 receptor by liquid scintillation counter; how it was run: as §2
Chain of D(2) dopamine receptor (P61169 whole entry): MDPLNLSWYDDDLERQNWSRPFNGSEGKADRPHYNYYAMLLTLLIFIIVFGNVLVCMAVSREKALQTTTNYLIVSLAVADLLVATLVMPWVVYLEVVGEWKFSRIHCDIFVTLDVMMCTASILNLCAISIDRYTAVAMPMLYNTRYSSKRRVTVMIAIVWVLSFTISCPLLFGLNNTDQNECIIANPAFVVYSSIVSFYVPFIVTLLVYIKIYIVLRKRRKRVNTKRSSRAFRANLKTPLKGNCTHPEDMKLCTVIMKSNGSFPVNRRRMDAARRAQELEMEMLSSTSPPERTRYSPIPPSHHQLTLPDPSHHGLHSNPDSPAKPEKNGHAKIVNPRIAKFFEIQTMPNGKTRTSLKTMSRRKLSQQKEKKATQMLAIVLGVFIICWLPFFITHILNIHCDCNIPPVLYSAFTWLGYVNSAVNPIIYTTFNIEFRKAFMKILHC

Mus musculus [13] = experiment: Antipsychotic activity in CD1 mouse assessed as inhibition of MK-801-induced hyperactivity measuring number of crossings at 5 to 30 mg/kg measured every 5 mins for 1 hr; assay type: functional, organism-based
How it was run: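 Male CD-1 mice; test compound ip 30 min before, MK-801 0.2 mg/kg (in water) ip 15 min before testing. After 30 min habituation, crossings counted for 60 min, recorded every 5 min. 5–10 mice/group; mean ± SEM; one-way ANOVA, Bonferroni versus vehicle + MK-801.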

Mus musculus [14] = experiment: Antipsychotic activity in CD1 mouse assessed as reduction in spontaneous locomotor activity measuring number of crossings at 10 to 30 mg/kg every 5 mins for 1 hr; assay type: functional, organism-based
How it was run: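 Male CD-1 mice; compound or reference ip 30 min before test plus vehicle. After 30 min habituation in individual cages, crossings counted over 1 h, recorded every 5 min; mean ± SEM; one-way ANOVA, Bonferroni.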

Rattus norvegicus [15] = experiment: Anxiolytic activity in Wistar rat assessed as increase in open arm entries at 10 mg/kg after 5 mins by plus-maze test (reference value: 23.1 +/- […]); assay type: functional
Rattus norvegicus [16] = experiment: Anxiolytic activity in Wistar rat assessed as increase in time spent in open arms at 2.5 mg/kg after 5 mins by plus-maze test (reference value: 7.9 +/- 1.4 %); assay type: functional
[17] = target: D(3) dopamine receptor (Homo sapiens) (UniProt P35462); experiment: Displacement of [3H]-methylspiperone from human cloned dopamine D3 receptor expressed in HEK293 cells at 10 '-6 M by liquid scintillation counter; assay type: cell-based
Chain of D(3) dopamine receptor (Homo sapiens) (P35462 whole entry): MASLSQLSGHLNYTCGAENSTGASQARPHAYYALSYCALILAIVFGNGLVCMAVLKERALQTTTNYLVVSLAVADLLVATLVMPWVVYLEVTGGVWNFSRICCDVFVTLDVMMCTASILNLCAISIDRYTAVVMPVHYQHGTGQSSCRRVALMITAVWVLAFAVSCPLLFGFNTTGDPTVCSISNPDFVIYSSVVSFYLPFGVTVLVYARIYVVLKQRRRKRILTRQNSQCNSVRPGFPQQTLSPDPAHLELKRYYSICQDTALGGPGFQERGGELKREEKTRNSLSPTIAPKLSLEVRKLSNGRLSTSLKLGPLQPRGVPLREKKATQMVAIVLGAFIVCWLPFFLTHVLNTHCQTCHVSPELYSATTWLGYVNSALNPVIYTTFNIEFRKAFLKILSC

Rattus norvegicus [18] = experiment: Anxiolytic activity in Wistar rat assessed as increase in time spent in open arms at 10 mg/kg after 5 mins by plus-maze test (reference value: 7.9 +/- 1.4 %); assay type: functional
[19] = target: T1, 5-hydroxytryptamine receptor 7; experiment: Antagonist activity at human cloned 5HT7 receptor expressed in human CHO cells assessed as adenylate cyclase activity by cAMP accumulation assay; assay type: functional, cell-based
How it was run: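 CHO cells stably expressing human 5-HT7 receptor; intracellular cAMP (adenylate cyclase) measured, expressed as % of maximal effect of 300 nM serotonin. Compounds tested at 5 concentrations spanning 10^-4–10^-9 in antagonist mode. KB from IC50 by modified Cheng–Prusoff, KB = IC50/(1+A/EC50A), A = reference agonist concentration.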

[20] = target: T3, D(4) dopamine receptor (Homo sapiens); experiment: Displacement of [3H]-methylspiperone from human cloned dopamine D4 receptor expressed in HEK293 cells at 10 '-7 M by liquid scintillation counter; assay type: cell-based
Rattus norvegicus [21] = experiment: Anxiolytic activity in Wistar rat assessed as increase in time spent in open arms at 5 mg/kg after 5 mins by plus-maze test (reference value: 7.9 +/- 1.4 %); assay type: functional
Mus musculus [22] = experiment: […] activity in Swiss albino mouse assessed as inhibition of apomorphine-induced climbing behavior administered 10 mins before apomorphine challenge measured for 2 mins; assay type: functional
How it was run: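 Male Swiss albino mice; compounds ip in 1% Tween 80 suspension, 10 min before apomorphine 3 mg/kg. Climbing time (2–4 paws on bar wall) recorded for 2 min starting 20 min after apomorphine.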

[23] = target: D(3) dopamine receptor (Homo sapiens) (UniProt P35462); experiment: Displacement of [3H]-methylspiperone from human cloned dopamine D3 receptor expressed in HEK293 cells at 10 '-7 M by liquid scintillation counter; assay type: cell-based
[24] = Selectivity ratio of compound Ki for rat hippocampus 5-HT1A receptor to human 5HT7 receptor; assay type: tissue-based
How it was run: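 Ratio of Ki values from competition binding: rat hippocampus 5-HT1A with [3H]-8-OH-DPAT versus human 5-HT7 in HEK293 with [3H]-5-CT; Ki by Cheng–Prusoff from 7–9 concentrations in triplicate.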

Rattus norvegicus [25] = experiment: Anxiolytic activity in Wistar rat assessed as increase in open arm entries at 5 mg/kg after 5 mins by plus-maze test (reference value: 23.1 +/- […]); assay type: functional
Rattus norvegicus [26] = experiment: Anxiolytic activity in Wistar rat assessed as increase in total distance at 2.5 mg/kg for 5 mins by general locomotor activity test; assay type: functional, organism-based; design: dose 2.5 mg/kg

Ki [2]: 56 nM
Ki [3]: 88 nM
Ki [6]: 208 nM
Ki [7]: 155 nM
Structure (SMILES): Cl.O=S(=O)(NCCCCN1CCN(c2cccc(Cl)c2)CC1)c1cnc2ccc(Cl)cc2c1
Activity (Mus musculus [1]): 44%
Activity (Mus musculus [4]): inactive
inhibition (Mus musculus [5]): Dose-dependent effect
ED50 (Mus musculus [5]): 4.75 mg/kg

inhibition [8]: 98%
Ki (D(2) dopamine receptor): 60 nM
Ki [2]: 59 nM
inhibition [17]: 93%
Ki [3]: 47 nM
Kb [19]: 90 nM
inhibition [20]: 70%
inhibition [23]: 67%
Ki [6]: 3210 nM
Ki [7]: 16700 nM
Ratio Ki [24]: 68
Structure (SMILES): Cl.O=S(=O)(c1cncc2ccccc12)N1CCC(CCN2CCN(c3ccc(Cl)cc3)CC2)CC1
Activity (Rattus norvegicus [9]): 36.4%
Activity (Mus musculus [10]): Active
Activity (Rattus norvegicus [11]): Active
Activity (Mus musculus [12]): Active
inhibition (Mus musculus [13]): Active
Activity (Mus musculus [14]): inactive
Activity (Rattus norvegicus [15]): 40.3%
Activity (Rattus norvegicus [16]): 25%
Activity (Rattus norvegicus [18]): 29.3%
Activity (Rattus norvegicus [21]): 19.4%
inhibition (Mus musculus [22]): Dose-dependent effect
ED50 (Mus musculus [22]; read-out: ID50 (the source's name)): 25.5 mg/kg
inhibition (Mus musculus [5]): Dose-dependent effect
ED50 (Mus musculus [5]): 20.3 mg/kg
Activity (Rattus norvegicus [25]): 32.9%
Activity (Rattus norvegicus [26]): Active
